The subject of assay [1] is Aspergillus fumigatus. Nature of the assay: Antimicrobial activity against Aspergillus fumigatus RCMB 02568 assessed as diameter of zone inhibition at 100 ug/ml after 48 hrs by agar well diffusion assay. It is filed as functional. To be noted: for zone of inhibition at 100 µg/mL: RCMB 02568, 48 h, read-out: DIZ. A digest of the protocol:
(§1)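 Agar well diffusion on malt agar plates seeded with the fungus, using 1 cm wells. Plates were held at 4°C for 1 h for diffusion, then incubated at 28°C. Inhibition zone diameters were measured at 48 h. Amphotericin B was the positive control. Run in triplicate, with the mean zone reported.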

Assay [2] relates to Candida albicans. Nature of the assay: Antimicrobial activity against Candida albicans RCMB 05036 assessed as diameter of zone inhibition at 100 ug/ml after 48 hrs by agar well diffusion assay. Type of assay: functional. To be noted: for zone of inhibition at 100 µg/mL: RCMB 05036, 48 h, read-out: DIZ. A digest of the protocol:
as §1

Assay [3] relates to Streptococcus pneumoniae. Nature of the assay: Antimicrobial activity against Streptococcus pneumoniae RCMB 010010 assessed as diameter of zone inhibition at 100 ug/ml after 24 hrs by agar well diffusion assay. Type of assay: functional. To be noted: for zone of inhibition at 100 µg/mL: RCMB 010010, 24 h, read-out: DIZ. A digest of the protocol:
(§2)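 Agar well diffusion on nutrient agar plates seeded with the bacterium, using 1 cm wells. Plates were held at 4°C for 1 h for diffusion, then incubated at 37°C. Inhibition zone diameters were measured at 24 h. Ciprofloxacin was the positive control. Run in triplicate, with the mean zone reported.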

Assay [4] concerns Staphylococcus aureus. Nature of the assay: Antimicrobial activity against Staphylococcus aureus RCMB 010028 assessed as diameter of zone inhibition at 100 ug/ml after 24 hrs by agar well diffusion assay. It is filed as functional. As to conditions: for zone of inhibition at 100 µg/mL: RCMB 010028, 24 h, read-out: DIZ. A digest of the protocol: as §2
Assay [5] relates to Escherichia coli. Nature of the assay: Antimicrobial activity against Escherichia coli RCMB 010052 assessed as diameter of zone inhibition at 100 ug/ml after 24 hrs by agar well diffusion assay. It is filed as functional. To be noted: for zone of inhibition at 100 µg/mL: RCMB 010052, 24 h, read-out: DIZ. A digest of the protocol:
as §2
On the technique in general: Agar diffusion results depend on both activity and mobility in agar.

Assay [6] deals with Mycobacterium tuberculosis. Nature of the assay: Antimycobacterial activity against Mycobacterium tuberculosis RCMB 010126 clinical isolate after 7 days by MABA. Type of assay: functional. A digest of the protocol:
(§3)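 Inoculum from fresh LJ culture resuspended in 7H9-S broth with casitone, glycerol and OADC, adjusted to McFarland No. 1 and diluted 1:20. Serial two-fold compound dilutions in 7H9-S; isoniazid reference. Incubated 7 days at 37°C in air, then Alamar blue added and incubated overnight. Percent inhibition = 1 − (test well/growth-control mean) × 100; MIC = lowest concentration preventing blue-to-pink change.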
On the technique in general: The colour change of resazurin is a common sign of viable cells or microbes.

Assay [7] deals with Mycobacterium tuberculosis. Nature of the assay: Antimycobacterial activity against Mycobacterium tuberculosis RCMB 010126 clinical isolate assessed as inhibition zone after 7 days by MABA. Type of assay: functional. The method in brief:
as §3

Assay [8] relates to Pseudomonas aeruginosa. As to conditions: RCMB 010043, 100 ug/ml.
Assay [9] deals with Aspergillus fumigatus. Nature of the assay: Antimicrobial activity against Aspergillus fumigatus RCMB 02568 after 48 hrs by serial dilution method. Type of assay: functional. As to conditions: RCMB 02568, 48 h. The method in brief:
(§4)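 Serial twofold dilution in microtiter plates starting from a 100 mmol stock in DMSO; final concentrations 125 down to 0.12 […]. Incubated at 28°C and read on a microplate reader after 48 h. Amphotericin B was the reference. Run in triplicate, with the average taken. MIC was the lowest concentration inhibiting growth.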

Assay [10] relates to Candida albicans. Nature of the assay: Antimicrobial activity against Candida albicans RCMB 05036 after 48 hrs by serial dilution method. To be noted: RCMB 05036, 48 h. Type of assay: functional. A digest of the protocol:
as §4

Assay [11] concerns Streptococcus pneumoniae. Nature of the assay: Antimicrobial activity against Streptococcus pneumoniae RCMB 010010 after 24 hrs by serial dilution method. Type of assay: functional. As to conditions: RCMB 010010, 24 h. The method in brief: (§5)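 Serial twofold dilution in microtiter plates starting from a 100 mmol stock in DMSO; final concentrations 125 down to 0.12 […]. Incubated at 37°C and read on a microplate reader after 24 h. Ciprofloxacin was the reference. Run in triplicate, with the average taken. MIC was the lowest concentration inhibiting growth.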

In assay [12] the test system is Staphylococcus aureus. Nature of the assay: Antimicrobial activity against Staphylococcus aureus RCMB 010028 after 24 hrs by serial dilution method. To be noted: RCMB 010028, 24 h. Type of assay: functional. A digest of the protocol:
as §5

In assay [13] the test system is Escherichia coli. Nature of the assay: Antimicrobial activity against Escherichia coli RCMB 010052 after 24 hrs by serial dilution method. Type of assay: functional. To be noted: RCMB 010052, 24 h. The method in brief:
as §5

The subject of assay [14] is Pseudomonas aeruginosa. To be noted: RCMB 010043.
Where [15] appears, read: Mycobacterium tuberculosis, RCMB 010126, 168 h.

In brackets after ≈: the same amount, converted by molar mass. Activity calls are given as the source filed them.

As to `Cc1ccc(/C=N/NC(=O)c2c[nH]c3ccc(Cl)cc3c2=O)cc1`, the figures for the zone of inhibition at 100 µg/mL in assay [1], in assay [2] and in [3] were 10.3 mm, 12.1 mm and 20.4 mm, respectively. The “diameter of the inhibition zone (DIZ)” value in [4] and in [5] was “inactive” throughout. Moreover, the MIC result in assay [6] was “inactive”. Moreover, in assay [7], the “inhibition zone (IZ)” value was “inactive”. Moreover, in [8], the DIZ result was “inactive”.
For `COc1cc(/C=N/NC(=O)c2c[nH]c3cc(Cl)ccc3c2=O)cc(OC)c1OC`, the “diameter of the inhibition zone (DIZ)” value in [1], in assay [2], in assay [3], in assay [4] and in assay [5] was “inactive” in each case. In addition, the MIC in assay [6] (setting [15]) is 6.24 mg/L (≈ 15 µM). Also, the “inhibition zone (IZ)” value in [7] is given as 42.65 mm. Besides, the DIZ result in assay [8] was “inactive”.
Consider `O=C(N/N=C/c1ccc(F)cc1)c1c[nH]c2ccc(Cl)cc2c1=O`, for which the MIC in assay [9] was 15.6 mg/L (≈ 45.5 µM); in assay [10] it was 31.2 mg/L (≈ 90.9 µM); in [11], 15.6 mg/L (≈ 45.5 µM); in [12] it was 31.2 mg/L (≈ 90.9 µM); in [13] it was 62.5 mg/L (≈ 182 µM). Further, the zone of inhibition at 100 µg/mL turned out to be 11.3 mm in assay [1]; 10.3 mm in assay [2]; 12.4 mm in assay [3]; 10.6 mm in assay [4]; 12.7 mm in [5]. The MIC entry in [6] and in [14] was “inactive” throughout. The “inhibition zone (IZ)” value in assay [7] was “inactive”. In addition, the DIZ result in [8] is “inactive”.
Consider `Cc1nc(-c2cccc(Cl)c2)ccc1C(=O)N/N=C/c1ccc(F)cc1`, for which the “diameter of the inhibition zone (DIZ)” value in assay [1], in [2], in assay [3], in assay [4] and in assay [5] was “inactive” throughout. Moreover, the MIC in assay [6] (setting [15]) stood at 3.12 mg/L (≈ 8.48 µM). Further, the “inhibition zone (IZ)” value in [7] is on record as 52.34 mm. Also, the DIZ entry in [8] is “inactive”.
With `O=C(N/N=C/c1ccc(Cl)cc1Cl)c1c[nH]c2ccc(Cl)cc2c1=O`, the MIC in [9] worked out at 15.6 mg/L (≈ 39.6 µM); in [10], 62.5 mg/L (≈ 158 µM); in assay [11], 7.81 mg/L (≈ 19.8 µM); in assay [12], 15.6 mg/L (≈ 39.6 µM); in [13], 1.95 mg/L (≈ 4.94 µM); in [6] (setting [15]), 99.8 mg/L (≈ 253 µM). Further, the zone of inhibition at 100 µg/mL was 16.9 mm in assay [1]; 14.1 mm in assay [2]; 17.5 mm in assay [3]; 15.7 mm in [4]; 20.7 mm in assay [5]. Moreover, the “inhibition zone (IZ)” value in assay [7] was found to be 18.3 mm. In addition, in [8], the DIZ result is “inactive”. Also, the MIC result in assay [14] is “inactive”.
Take `COc1cc(/C=N/NC(=O)c2c[nH]c3ccc(Cl)cc3c2=O)cc(OC)c1OC`: the MIC in assay [9] amounted to 7.81 mg/L (≈ 18.8 µM); in assay [10], 31.2 mg/L (≈ 75.2 µM); in [11] it was 7.81 mg/L (≈ 18.8 µM); in [12], 15.6 mg/L (≈ 37.6 µM); in assay [13], 3.9 mg/L (≈ 9.38 µM). Further, the zone of inhibition at 100 µg/mL is 18.1 mm in assay [1]; 16.3 mm in [2]; 18.4 mm in assay [3]; 17.3 mm in assay [4]; 19.3 mm in [5]. Further, the MIC entry in assay [6] and in assay [14] was “inactive” in each case. Moreover, the “inhibition zone (IZ)” value in assay [7] was “inactive”. Further, the DIZ result in assay [8] was “inactive”.
Molecule `NNC(=O)c1ccncc1` [ISONIAZID] displayed an MIC in assay [6] (setting [15]) of 0.75 mg/L (≈ 5.47 µM). In assay [7], the “inhibition zone (IZ)” value was “inactive”.
As for `O=C(N/N=C/c1ccc(F)cc1)c1c[nH]c2cc(Cl)ccc2c1=O`, the zone of inhibition at 100 µg/mL in assay [1] was 16.8 mm; in [2], 14.4 mm; in assay [3] it was 16.9 mm; in assay [4], 16.2 mm; in [5] it was 12.5 mm. In [6] (setting [15]), this molecule had an MIC of 12.5 mg/L (≈ 36.3 µM). The “inhibition zone (IZ)” value in assay [7] is given as 36.42 mm. Moreover, in assay [8], the DIZ entry is “inactive”.
Take `Cc1nc(-c2ccc(Cl)cc2)ccc1C(=O)N/N=C/c1ccc(F)cc1`: the “diameter of the inhibition zone (DIZ)” value in [1], in [2], in assay [3], in [4] and in [5] was “inactive” in each case. In assay [6] (setting [15]), this molecule returned an MIC of 6.24 mg/L (≈ 17 µM). Moreover, the “inhibition zone (IZ)” value in assay [7] is 40.31 mm. Further, the DIZ entry in [8] was “inactive”.
As for `C[C@@H]1[C@H](O)[C@@H](C)/C=C/C=C/C=C/C=C/C=C/C=C/C=C/[C@H](O[C@@H]2O[C@H](C)[C@@H](O)[C@H](N)[C@@H]2O)C[C@@H]2O[C@](O)(C[C@@H](O)C[C@@H](O)[C@H](O)CC[C@@H](O)C[C@@H](O)CC(=O)O[C@H]1C)C[C@H](O)[C@H]2C(=O)O` [AMPHOTERICIN B], the minimum inhibitory concentration (MIC) in assay [9] worked out at 1.95 mg/L (≈ 2.11 µM); in assay [10], 0.98 mg/L (≈ 1.06 µM). For the same molecule, the zone of inhibition at 100 µg/mL in assay [1] is 23.7 mm; in assay [2], 25.4 mm.
As for `CC1(C)S[C@@H]2[C@H](NC(=O)[C@H](N)c3ccccc3)C(=O)N2[C@H]1C(=O)O` [AMPICILLIN], the figures for the zone of inhibition at 100 µg/mL in assay [3] and in [4] were 23.8 mm and 27.4 mm, respectively. Further, the MIC in [11] and in assay [12] was 0.98 mg/L (≈ 2.8 µM) each time.
For `Cc1nc(-c2cccc(Cl)c2)ccc1C(=O)N/N=C/c1ccc(Cl)cc1Cl`, the “diameter of the inhibition zone (DIZ)” value in [1], in assay [2] and in assay [5] was “inactive” in each case. Moreover, the values for the zone of inhibition at 100 µg/mL in [3] and in assay [4] were 19.3 mm and 11.4 mm, respectively. Moreover, the MIC in assay [6] (setting [15]) is 6.24 mg/L (≈ 14.9 µM). In addition, the “inhibition zone (IZ)” value in [7] turned out to be 41.98 mm. The DIZ entry in [8] is “inactive”.
On to `Cc1ccc(/C=N/NC(=O)c2ccc(-c3ccc(Cl)cc3)nc2C)cc1`, for which the “diameter of the inhibition zone (DIZ)” value in assay [1], in assay [2], in assay [3], in [4] and in assay [5] was “inactive” in each case. The molecule further displayed an MIC in [6] (setting [15]) of 49.9 mg/L (≈ 137 µM). For the same molecule, the “inhibition zone (IZ)” value in assay [7] stood at 26.35 mm. Besides, the DIZ entry in [8] is “inactive”.
In the case of `Cc1nc(-c2ccc(Cl)cc2)ccc1C(=O)N/N=C/c1ccc(Cl)cc1`, the “diameter of the inhibition zone (DIZ)” value in assay [1], in assay [2], in assay [3], in assay [4] and in assay [5] was “inactive” in each case. Besides, it took 12.5 mg/L (≈ 32.5 µM) to inhibit growth in assay [6] (setting [15]) (MIC). Also, in [7], the “inhibition zone (IZ)” value was determined as 36.24 mm. In addition, the DIZ result in [8] is “inactive”.

Broadly, the MIC is the smallest concentration in the dilution series that meets the test's criterion for growth inhibition.

The values are drawn from ChEMBL document CHEMBL4130356, “Design, synthesis and 2D QSAR study of novel pyridine and quinolone hydrazone derivatives as potential antimicrobial and antitubercular agents” (Eur J Med Chem, 2017).
